Measured values: ChEMBL document CHEMBL1135971, “(2S,1'S,2'S,3'R)-2-(2'-carboxy-3'-methylcyclopropyl) glycine is a potent and selective metabotropic group 2 receptor agonist with anxiolytic properties” (2002)

Legend:
[1] = biological target: Metabotropic glutamate receptor 5 (Homo sapiens) (UniProt P41594); assay: Phosphoinositide hydrolysis by human Metabotropic glutamate receptor 5 (mGluR5) expressed in non neuronal cells; assay type: cell-based
Procedure, shortened: (§1)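 Transfected nonneuronal cells seeded at 2.5 × 10^5 per well in glutamine-free medium for 24 h, then labeled with [3H]myo-inositol (4 µCi/mL) for 20 h. Washed in buffer with 10 mM HEPES, inositol and LiCl. Compound added and incubated 60 min at 37 °C. [3H]inositol monophosphate separated by anion exchange and counted by scintillation. Read-out: EC50 for PI hydrolysis.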

[2] = biological target: Metabotropic glutamate receptor 2 (Homo sapiens) (UniProt Q14416); assay: Inhibition of c-AMP by human Metabotropic glutamate receptor 2 (mGluR2) expressed in non-neuronal cells; assay type: cell-based
Procedure, shortened: (§2)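 Clonal nonneuronal cell lines expressing each mGlu subtype, washed in PBS with 3 mM glucose and 500 μM IBMX, preincubated 30 min at 37 °C. Compound added with forskolin (15 μM final), 20 min at 37 °C. Stopped with 6 mM EDTA and boiling. cAMP measured by [3H]cAMP SPA, with protein per well by Bradford assay. Read-out: EC50 for inhibition of forskolin-stimulated cAMP.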

[3] = biological target: Metabotropic glutamate receptor 7 (Homo sapiens) (UniProt Q14831); assay: (§3) Inhibition of c-AMP by human Metabotropic glutamate receptor 7 (mGluR7) expressed in non-neuronal cells; assay type: cell-based; procedure, shortened: as §2
[4] = biological target: Metabotropic glutamate receptor 3 (Homo sapiens) (UniProt Q14832); assay: (§4) Inhibition of c-AMP by human Metabotropic glutamate receptor 3 (mGluR3) expressed in non-neuronal cells; assay type: cell-based; procedure, shortened: as §2
[5] = biological target: Metabotropic glutamate receptor 8 (Homo sapiens) (UniProt O00222); assay: Inhibition of c-AMP by human Metabotropic glutamate receptor 8 (mGluR8) expressed in non-neuronal cells; assay type: cell-based; procedure, shortened: as §2
[6] = biological target: Metabotropic glutamate receptor 4 (Homo sapiens) (UniProt Q14833); assay: (§5) Inhibition of c-AMP by human Metabotropic glutamate receptor 4 (mGluR4) expressed in non-neuronal cells; assay type: cell-based; procedure, shortened: as §2
[7] = biological target: Metabotropic glutamate receptor 6 (Homo sapiens) (UniProt O15303); assay: (§6) Inhibition of c-AMP by human Metabotropic glutamate receptor 6 (mGluR6) expressed in non-neuronal cells; assay type: cell-based; procedure, shortened: as §2
[8] = biological target: Metabotropic glutamate receptor 7 (Homo sapiens) (UniProt Q14831); assay: as §3; assay type: cell-based; remark: listed apart in the source
Procedure, shortened: (§7)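 Clonal nonneuronal cell lines transfected with each mGlu receptor. Cells washed in Dulbecco's PBS with 3 mM glucose and 500 μM IBMX, preincubated 30 min at 37 °C, then washed. Compound added with forskolin (15 μM final) and incubated 20 min at 37 °C. Stopped with 6 mM EDTA plus boiling, cAMP measured by [3H]cAMP SPA and normalised to Bradford protein. EC50 for inhibition of forskolin-stimulated cAMP.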

[9] = biological target: Metabotropic glutamate receptor 3 (Homo sapiens) (UniProt Q14832); assay: as §4; assay type: cell-based; procedure, shortened: as §7; remark: listed apart in the source
[10] = biological target: Metabotropic glutamate receptor 4 (Homo sapiens) (UniProt Q14833); assay: as §5; assay type: cell-based; procedure, shortened: as §7; remark: listed apart in the source
[11] = biological target: Metabotropic glutamate receptor 6 (Homo sapiens) (UniProt O15303); assay: as §6; assay type: cell-based; procedure, shortened: as §7; remark: listed apart in the source
Rattus norvegicus = assay: Mean effective dose that significantly blocked fear-potentiated startle(oral administration); settings: read-out: MED
[12] = biological target: Metabotropic glutamate receptor 7 (Rattus norvegicus) (UniProt P35400); assay: Inhibition of c-AMP by rat Metabotropic glutamate receptor 7 mGluR7) expressed in non-neuronal cells
[13] = biological target: Metabotropic glutamate receptor 5 (Homo sapiens) (UniProt P41594); assay: Phosphoinositide hydrolysis by Metabotropic glutamate receptor 5 (mGluR5) expressed in non neuronal cells; assay type: cell-based; procedure, shortened: as §1

Sequence of Metabotropic glutamate receptor 3 (Homo sapiens) (Q14832 23-879 limits assumed): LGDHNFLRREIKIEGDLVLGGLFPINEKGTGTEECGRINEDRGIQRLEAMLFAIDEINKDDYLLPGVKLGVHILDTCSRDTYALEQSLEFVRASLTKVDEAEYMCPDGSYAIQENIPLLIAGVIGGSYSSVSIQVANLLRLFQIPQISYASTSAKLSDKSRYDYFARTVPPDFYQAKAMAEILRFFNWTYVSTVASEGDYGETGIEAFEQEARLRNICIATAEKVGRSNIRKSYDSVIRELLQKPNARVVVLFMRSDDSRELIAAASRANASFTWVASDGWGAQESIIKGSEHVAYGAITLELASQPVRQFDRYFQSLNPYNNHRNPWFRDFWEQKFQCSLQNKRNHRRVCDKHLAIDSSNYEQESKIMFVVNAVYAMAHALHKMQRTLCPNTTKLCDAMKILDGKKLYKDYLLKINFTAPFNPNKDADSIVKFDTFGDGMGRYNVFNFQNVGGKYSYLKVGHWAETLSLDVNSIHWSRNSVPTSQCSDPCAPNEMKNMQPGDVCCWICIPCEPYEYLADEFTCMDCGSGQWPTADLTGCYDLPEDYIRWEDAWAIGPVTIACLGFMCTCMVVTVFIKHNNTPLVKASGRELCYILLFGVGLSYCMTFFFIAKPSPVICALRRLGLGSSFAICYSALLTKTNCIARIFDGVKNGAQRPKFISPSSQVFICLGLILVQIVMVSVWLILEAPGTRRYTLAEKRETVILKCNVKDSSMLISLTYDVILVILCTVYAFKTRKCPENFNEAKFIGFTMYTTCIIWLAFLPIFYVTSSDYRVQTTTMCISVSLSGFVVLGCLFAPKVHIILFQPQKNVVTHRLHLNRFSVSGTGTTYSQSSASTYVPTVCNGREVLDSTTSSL
Sequence of Metabotropic glutamate receptor 5 (Homo sapiens) (P41594 21-1212 limits assumed): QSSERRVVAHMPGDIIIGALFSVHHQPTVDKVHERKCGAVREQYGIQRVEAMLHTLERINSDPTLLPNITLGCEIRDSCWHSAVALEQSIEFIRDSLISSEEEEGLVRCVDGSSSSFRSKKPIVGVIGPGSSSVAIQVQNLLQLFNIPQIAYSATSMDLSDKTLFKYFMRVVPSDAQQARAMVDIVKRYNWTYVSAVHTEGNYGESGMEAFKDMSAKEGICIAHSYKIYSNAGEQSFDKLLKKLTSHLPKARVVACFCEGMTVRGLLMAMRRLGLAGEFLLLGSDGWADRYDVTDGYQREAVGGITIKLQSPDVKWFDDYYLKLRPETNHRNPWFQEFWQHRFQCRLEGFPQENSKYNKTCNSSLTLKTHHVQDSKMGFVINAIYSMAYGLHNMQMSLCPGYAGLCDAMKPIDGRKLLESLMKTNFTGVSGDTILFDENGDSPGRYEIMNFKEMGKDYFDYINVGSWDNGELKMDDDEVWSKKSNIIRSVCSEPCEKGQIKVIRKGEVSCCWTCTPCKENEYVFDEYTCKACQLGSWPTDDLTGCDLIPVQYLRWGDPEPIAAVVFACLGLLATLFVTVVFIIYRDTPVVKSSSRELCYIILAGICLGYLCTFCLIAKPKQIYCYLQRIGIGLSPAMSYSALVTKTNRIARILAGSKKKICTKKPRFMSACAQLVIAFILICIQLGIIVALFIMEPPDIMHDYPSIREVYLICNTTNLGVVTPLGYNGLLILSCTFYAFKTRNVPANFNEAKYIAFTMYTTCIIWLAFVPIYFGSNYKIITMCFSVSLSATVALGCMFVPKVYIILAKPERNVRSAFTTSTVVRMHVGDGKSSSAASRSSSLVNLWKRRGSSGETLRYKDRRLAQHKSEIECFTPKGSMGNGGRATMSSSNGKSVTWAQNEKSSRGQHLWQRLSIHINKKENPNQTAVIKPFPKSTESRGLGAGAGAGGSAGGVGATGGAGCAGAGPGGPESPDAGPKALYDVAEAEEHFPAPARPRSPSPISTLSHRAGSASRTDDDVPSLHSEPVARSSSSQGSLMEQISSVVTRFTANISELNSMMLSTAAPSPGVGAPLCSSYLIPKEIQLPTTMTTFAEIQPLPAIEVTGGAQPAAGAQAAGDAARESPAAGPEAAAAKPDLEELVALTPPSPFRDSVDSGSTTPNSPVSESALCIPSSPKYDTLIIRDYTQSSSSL
Sequence of Metabotropic glutamate receptor 7 (Homo sapiens) (Q14831 whole entry): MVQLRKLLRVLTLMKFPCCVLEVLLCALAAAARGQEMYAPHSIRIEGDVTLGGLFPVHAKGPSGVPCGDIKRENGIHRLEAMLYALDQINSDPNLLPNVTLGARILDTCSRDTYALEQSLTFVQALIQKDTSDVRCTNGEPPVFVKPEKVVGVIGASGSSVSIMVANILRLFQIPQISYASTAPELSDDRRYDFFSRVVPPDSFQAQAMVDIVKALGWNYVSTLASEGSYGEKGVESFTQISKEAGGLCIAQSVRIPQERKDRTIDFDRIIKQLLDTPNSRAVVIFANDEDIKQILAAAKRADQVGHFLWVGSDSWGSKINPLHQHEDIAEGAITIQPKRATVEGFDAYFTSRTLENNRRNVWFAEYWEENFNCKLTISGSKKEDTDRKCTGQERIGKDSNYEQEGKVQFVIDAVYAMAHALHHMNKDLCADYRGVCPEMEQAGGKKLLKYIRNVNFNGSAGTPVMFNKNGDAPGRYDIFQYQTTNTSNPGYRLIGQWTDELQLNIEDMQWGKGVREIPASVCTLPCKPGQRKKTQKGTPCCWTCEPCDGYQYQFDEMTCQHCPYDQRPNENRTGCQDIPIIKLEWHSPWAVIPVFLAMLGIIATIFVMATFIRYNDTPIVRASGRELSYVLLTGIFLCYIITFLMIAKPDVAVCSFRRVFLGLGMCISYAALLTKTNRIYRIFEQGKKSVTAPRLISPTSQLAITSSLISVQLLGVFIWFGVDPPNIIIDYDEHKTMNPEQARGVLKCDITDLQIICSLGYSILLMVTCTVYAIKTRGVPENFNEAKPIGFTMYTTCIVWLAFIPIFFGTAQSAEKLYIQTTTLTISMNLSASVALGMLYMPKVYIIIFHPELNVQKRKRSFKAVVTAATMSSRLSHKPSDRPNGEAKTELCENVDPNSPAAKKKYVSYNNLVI
Sequence of Metabotropic glutamate receptor 4 (Homo sapiens) (Q14833 whole entry): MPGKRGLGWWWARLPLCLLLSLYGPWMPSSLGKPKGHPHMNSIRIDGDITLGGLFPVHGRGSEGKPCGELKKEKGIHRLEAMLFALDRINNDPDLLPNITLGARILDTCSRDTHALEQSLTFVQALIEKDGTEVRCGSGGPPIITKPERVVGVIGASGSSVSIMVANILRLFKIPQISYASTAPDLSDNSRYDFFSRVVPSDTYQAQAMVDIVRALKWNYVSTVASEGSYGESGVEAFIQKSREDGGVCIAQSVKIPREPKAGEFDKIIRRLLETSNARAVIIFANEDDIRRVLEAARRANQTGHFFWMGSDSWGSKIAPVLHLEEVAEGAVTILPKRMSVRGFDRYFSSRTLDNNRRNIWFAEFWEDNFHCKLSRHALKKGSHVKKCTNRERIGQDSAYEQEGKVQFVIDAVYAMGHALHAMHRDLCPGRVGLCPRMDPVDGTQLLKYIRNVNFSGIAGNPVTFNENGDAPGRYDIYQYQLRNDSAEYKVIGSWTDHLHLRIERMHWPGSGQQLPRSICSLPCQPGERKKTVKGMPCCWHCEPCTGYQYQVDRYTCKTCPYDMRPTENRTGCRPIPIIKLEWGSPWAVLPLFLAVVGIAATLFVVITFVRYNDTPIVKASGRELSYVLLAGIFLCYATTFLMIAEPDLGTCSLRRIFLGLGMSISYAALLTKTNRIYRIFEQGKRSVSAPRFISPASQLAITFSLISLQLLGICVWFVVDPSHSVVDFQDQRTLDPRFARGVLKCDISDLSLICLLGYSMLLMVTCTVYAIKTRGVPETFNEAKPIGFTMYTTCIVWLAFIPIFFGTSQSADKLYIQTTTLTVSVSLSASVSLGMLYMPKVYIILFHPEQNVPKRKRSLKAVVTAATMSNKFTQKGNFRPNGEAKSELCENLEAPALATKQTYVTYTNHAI
Sequence of Metabotropic glutamate receptor 8 (Homo sapiens) (O00222 whole entry): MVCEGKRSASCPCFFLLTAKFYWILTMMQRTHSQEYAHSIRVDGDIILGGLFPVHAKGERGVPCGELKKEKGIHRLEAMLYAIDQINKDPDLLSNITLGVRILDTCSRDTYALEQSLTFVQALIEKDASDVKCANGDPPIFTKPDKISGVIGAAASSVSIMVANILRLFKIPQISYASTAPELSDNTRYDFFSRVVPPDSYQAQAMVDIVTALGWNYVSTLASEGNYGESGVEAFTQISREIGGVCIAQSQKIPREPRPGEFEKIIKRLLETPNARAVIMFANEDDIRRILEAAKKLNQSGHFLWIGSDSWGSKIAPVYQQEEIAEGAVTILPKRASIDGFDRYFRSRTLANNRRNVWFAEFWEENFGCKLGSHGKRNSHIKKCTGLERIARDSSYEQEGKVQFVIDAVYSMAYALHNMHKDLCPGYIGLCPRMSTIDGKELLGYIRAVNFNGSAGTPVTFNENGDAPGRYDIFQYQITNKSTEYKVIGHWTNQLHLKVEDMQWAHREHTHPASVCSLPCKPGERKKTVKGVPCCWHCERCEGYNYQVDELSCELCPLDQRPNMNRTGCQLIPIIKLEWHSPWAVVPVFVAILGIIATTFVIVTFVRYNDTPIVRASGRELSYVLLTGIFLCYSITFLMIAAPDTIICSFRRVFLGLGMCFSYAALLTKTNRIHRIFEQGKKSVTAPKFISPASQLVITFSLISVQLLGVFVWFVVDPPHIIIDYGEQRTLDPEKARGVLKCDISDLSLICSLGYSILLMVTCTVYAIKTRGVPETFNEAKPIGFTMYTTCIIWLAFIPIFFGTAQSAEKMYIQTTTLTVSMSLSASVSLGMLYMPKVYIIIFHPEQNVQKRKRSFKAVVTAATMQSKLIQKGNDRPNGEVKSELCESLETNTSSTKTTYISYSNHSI
Sequence of Metabotropic glutamate receptor 7 (Rattus norvegicus) (P35400 whole entry, looked up): as the sequence (Q14831 whole entry) above, with R5G, A27V, N454H, S488T, A520S, D578N counted along it

Row | Structure (SMILES) | Activity [1] | Activity [2] | Activity [3] | Activity [4] | Activity [5] | Activity [6] | Activity [7] | Activity [8] | Activity [9] | Activity [10] | Activity [11] | minimal effective dose (Rattus norvegicus) | Activity [12] | Activity [13]
1 | COC[C@@H]1[C@H](C(=O)O)[C@H]1[C@H](N)C(=O)O | > 100 µM | 300 nM |  |  |  |  |  |  |  |  |  |  |  | 
2 | N[C@@]1(C(=O)O)CS[C@H]2[C@H](C(=O)O)[C@H]21 | > 100 µM | 4 nM | > 100 µM | 8 nM | 7 µM | > 100 µM | 2000 nM |  |  |  |  |  |  | 
3 | N[C@@]1(C(=O)O)CC(=O)[C@@H]2[C@H]1[C@@]2(F)C(=O)O | > 100 µM |  |  |  |  |  |  | > 100 µM | 2.7 nM | > 100 µM | > 100 nM |  |  | 
4 | N[C@@H](CCC(=O)O)C(=O)O | 4 µM |  | 5400 µM | 9000 nM |  | 12 µM | 20000 nM |  |  |  |  |  |  | 
5 | N[C@]1(C(=O)O)[C@H]2[C@@H](C[C@@H]1F)[C@@H]2C(=O)O | > 100 µM |  |  |  | > 100 µM |  |  | > 100 µM | 45.4 nM | > 100 µM | > 100 nM |  |  | 
6 | N[C@@]1(C(=O)O)CC[C@H]2[C@H](C(=O)O)[C@H]21 [EGLUMETAD] | > 100 µM | 7.9 nM | > 100 µM | 21 nM | 11.5 µM | > 100 µM | 3000 nM |  |  |  |  | 3 mg/kg |  | 
7 | C[C@@H]1[C@H](C(=O)O)[C@H]1[C@H](N)C(=O)O | > 100 µM | 188 nM |  | 2000 nM | 2.8 µM |  |  |  |  |  |  |  |  | 
8 | N[C@@]1(C(=O)O)CC[C@@H]2[C@H]1[C@@]2(F)C(=O)O | > 100 µM | 16.6 nM | > 100 µM | 89 nM |  | > 100 µM | > 100 nM |  |  |  |  |  |  | 
9 | N[C@@]1(C(=O)O)CC[C@@H](C(=O)O)C1 | 15 µM | 12000 nM | 1000 µM | 860000 nM | 45 µM | 90 µM | 18000 nM |  |  |  |  |  |  | 
10 | C[C@H]1[C@H](C(=O)O)[C@H]1[C@H](N)C(=O)O | > 100 µM | 8 nM | > 100 µM | 38 nM | 1.32 µM | > 100 µM | 1200 nM |  |  |  |  | 0.0003 mg/kg |  | 
11 | N[C@H](C(=O)O)C1[C@@H](C(=O)O)[C@@H]1C(=O)O (stereo not given in full) | 389 µM | 300 nM |  | 200 nM | 32 µM | 23 µM | 40000 nM |  |  |  |  |  | 40 µM | 
12 | N[C@@]1(C(=O)O)CO[C@H]2[C@H](C(=O)O)[C@H]21 | > 100 µM | 3 nM | > 100 µM | 5 nM | 2 µM | 21 µM | 400 nM |  |  |  |  |  |  | 
13 | N[C@H](C(=O)O)[C@H]1C[C@@H]1C(=O)O | 17 µM | 300 nM | 47 µM | 600 nM | 0.4 µM |  | 600 nM |  |  |  |  |  |  | 
14 | COC[C@H]1[C@H](C(=O)O)[C@H]1[C@H](N)C(=O)O |  | 100 nM |  |  |  |  |  |  |  |  |  |  |  | > 100 µM
